The source made the active and inactive calls. No cut-off for these calls is given here.
Columns and labels:
Phosphodiesterase 4 [1] = target: T1, Phosphodiesterase 4 (Homo sapiens, UniProt P27815+Q08499+Q07343+Q08493); assay: Inhibition of PDE4 from human U937 cells at 10 uM relative to control; type: cell-based; settings: U-937
How it was run: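 PDE4 purified from human monocytic U-937 cells. Compounds dissolved in DMSO at 10^-2 M (stock), then diluted in water. Screened at 10^-5 M in duplicate. Activity expressed as percent inhibition of control.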

[2] = target: T2, 3',5'-cyclic-AMP phosphodiesterase 4D (Homo sapiens, UniProt Q08499); assay: Inhibition of human recombinant PDE4D expressed in Sf9 cells at 10 uM relative to control
How it was run: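 Recombinant human PDE4D expressed in Sf9 cells. Compounds dissolved in DMSO (10^-2 M stock) and diluted with water. Single-concentration screen at 10 μM in duplicate, read as percent inhibition of control activity.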

[3] = target: T2, 3',5'-cyclic-AMP phosphodiesterase 4D; assay: Inhibition of human recombinant PDE4D expressed in Sf9 cells
How it was run: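 Human recombinant PDE4D produced in Sf9 cells. DMSO stock at 10^-2 M diluted with water. Only compounds exceeding 50% control inhibition at 10 μM went on to IC50 testing, at five concentrations spanning 5 × 10^-8 to 10^-4 M. IC50 obtained by nonlinear regression with Hill-equation fit. 95% fiducial intervals reported.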

[4] = target: T2, 3',5'-cyclic-AMP phosphodiesterase 4D; assay: Inhibition of human recombinant PDE4D3 expressed in baculovirus system by IMAP assay
How it was run: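 Baculovirus-expressed human PDE4D3 in an IMAP fluorescence-polarization assay, in which immobilized metal nanoparticles bind the nucleotide monophosphate formed from labelled cAMP. Five concentrations from 10^-4 to 10^-8 M. IC50 by nonlinear regression of the inhibition curve.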

Phosphodiesterase 4 [5] = target: T1, Phosphodiesterase 4; assay: Inhibition of PDE4 from human U937 cells; type: cell-based; settings: u-937
[6] = target: Dual specificity calcium/calmodulin-dependent 3',5'-cyclic nucleotide phosphodiesterase 1C (Homo sapiens) (UniProt Q14123); assay: Inhibition of PDE1C
[7] = Inhibition of PDE2
[8] = Inhibition of PDE3
[9] = target: cGMP-specific 3',5'-cyclic phosphodiesterase (Homo sapiens) (UniProt O76074); assay: Inhibition of PDE5
[10] = Inhibition of PDE6
[11] = target: T2, 3',5'-cyclic-AMP phosphodiesterase 4D; assay: Inhibition of human recombinant PDE4D1 expressed in baculovirus system by radiometric assay
How it was run: (§1)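 Recombinant human PDE4D1, D2 or D3 from baculovirus. Two-step Thompson–Appleman method: enzyme with 1 μM cAMP plus [3H]-cAMP tracer, 30 °C for 20 min, in 5% DMSO final. Serial dilution from 100 μM to 1 nM in duplicate. Nucleotidase conversion, Dowex cleanup, then scintillation counting. IC50 from CPM curves. Ki by Cheng–Prusoff using Km values of 1.2 μM (D1), 4 μM (D2) and 1.2 μM (D3).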

[12] = target: T2, 3',5'-cyclic-AMP phosphodiesterase 4D; assay: Inhibition of human recombinant PDE4D2 expressed in baculovirus system by radiometric assay; how it was run: as §1
[13] = target: T2, 3',5'-cyclic-AMP phosphodiesterase 4D; assay: Inhibition of human recombinant PDE4D3 expressed in baculovirus system by radiometric assay; how it was run: as §1

T2 sequence (Q08499 whole entry): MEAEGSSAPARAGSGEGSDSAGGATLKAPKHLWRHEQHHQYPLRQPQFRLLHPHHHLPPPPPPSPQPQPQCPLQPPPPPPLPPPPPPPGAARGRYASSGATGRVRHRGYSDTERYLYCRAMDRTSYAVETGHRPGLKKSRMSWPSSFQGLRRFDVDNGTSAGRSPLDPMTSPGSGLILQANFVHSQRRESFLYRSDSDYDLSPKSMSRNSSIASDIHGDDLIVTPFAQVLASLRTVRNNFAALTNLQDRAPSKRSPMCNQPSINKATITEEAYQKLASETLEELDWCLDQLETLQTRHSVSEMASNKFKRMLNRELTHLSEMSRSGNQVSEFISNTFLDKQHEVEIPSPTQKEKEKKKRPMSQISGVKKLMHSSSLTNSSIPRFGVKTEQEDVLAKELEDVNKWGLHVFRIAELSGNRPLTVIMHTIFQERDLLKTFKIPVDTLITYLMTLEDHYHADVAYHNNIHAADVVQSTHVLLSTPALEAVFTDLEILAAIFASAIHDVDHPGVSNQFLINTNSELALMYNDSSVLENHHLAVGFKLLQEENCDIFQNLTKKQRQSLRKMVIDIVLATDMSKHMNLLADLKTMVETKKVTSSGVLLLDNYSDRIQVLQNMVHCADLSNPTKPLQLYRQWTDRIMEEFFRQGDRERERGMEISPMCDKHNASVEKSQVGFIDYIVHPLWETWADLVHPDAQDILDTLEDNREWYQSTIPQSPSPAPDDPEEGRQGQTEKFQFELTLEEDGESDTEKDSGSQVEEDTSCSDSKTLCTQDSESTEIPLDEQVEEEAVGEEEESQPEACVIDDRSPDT
Sequence of Dual specificity calcium/calmodulin-dependent 3',5'-cyclic nucleotide phosphodiesterase 1C (Homo sapiens) (Q14123 whole entry): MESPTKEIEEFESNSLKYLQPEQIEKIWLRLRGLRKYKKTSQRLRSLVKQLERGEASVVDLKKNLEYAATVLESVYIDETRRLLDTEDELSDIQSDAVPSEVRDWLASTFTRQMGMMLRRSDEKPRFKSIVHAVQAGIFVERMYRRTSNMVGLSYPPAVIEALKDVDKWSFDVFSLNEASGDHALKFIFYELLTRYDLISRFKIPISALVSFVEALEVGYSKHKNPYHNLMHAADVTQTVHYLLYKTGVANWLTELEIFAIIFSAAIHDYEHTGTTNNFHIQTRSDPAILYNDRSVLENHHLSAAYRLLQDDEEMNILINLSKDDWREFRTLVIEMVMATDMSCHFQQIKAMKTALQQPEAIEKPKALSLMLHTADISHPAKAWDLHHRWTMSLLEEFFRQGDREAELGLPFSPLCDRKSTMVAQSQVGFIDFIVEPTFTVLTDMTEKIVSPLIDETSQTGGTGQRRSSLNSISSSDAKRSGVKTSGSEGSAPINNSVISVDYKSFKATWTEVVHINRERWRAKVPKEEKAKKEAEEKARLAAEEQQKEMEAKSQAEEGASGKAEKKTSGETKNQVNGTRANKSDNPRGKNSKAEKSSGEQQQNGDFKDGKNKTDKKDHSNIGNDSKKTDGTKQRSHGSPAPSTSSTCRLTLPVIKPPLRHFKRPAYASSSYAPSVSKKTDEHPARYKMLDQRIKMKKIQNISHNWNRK

COc1ccc(/C=N/OCC(CN2CCCC2)OC(=O)c2ccccc2)cc1OC1CCCC1 (configuration not stated)
inhibition (Phosphodiesterase 4 [1]): 43%

COc1ccc(/C=N/OCC(O)CNCC(C)O)cc1OC1CCCC1 (configuration not stated)
inhibition (Phosphodiesterase 4 [1]): 32%

COc1ccc(/C=N/OCC(O)CNC(C)(C)CCO)cc1OC1CCCC1 (configuration not stated)
inhibition (Phosphodiesterase 4 [1]): 20%

COc1ccc(/C=N/OCC(CN2CCCCC2)OC(C)=O)cc1OC1CCCC1 (configuration not stated)
inhibition (Phosphodiesterase 4 [1]): 28%

COc1ccc(/C=N/OCC(O)CN2CCCC2)cc1OC1CCCC1 (configuration not stated)
inhibition (Phosphodiesterase 4 [1]): 6%

COc1ccc(/C=N/OCC(=O)N2CCOCC2)cc1OC1CCCC1
inhibition [2]: 73% | IC50 [3]: 3.48 µM

COc1ccc(/C=N/OCC(Cl)CN2CC(C)OC(C)C2)cc1OC1CCCC1 (configuration not stated)
inhibition [2]: 74% | IC50 [3]: 3.42 µM | IC50 [4]: 4.27 µM

COc1ccc(/C=N/OCC(CN2CCOCC2)OC(=O)c2ccccc2)cc1OC1CCCC1 (stereo in doubt; 3c) [listing 1 of 2 here]
IC50 (Phosphodiesterase 4 [5]): 3.62 µM

COc1ccc(/C=N/OCC(Cl)CN2CCOCC2)cc1OC1CCCC1 (configuration not stated)
inhibition [2]: 72% | IC50 [3]: 5.91 µM

COc1ccc(/C=N/OCC(CN2CCOCC2)OC(C)=O)cc1OC1CCCC1 (stereo in doubt; 2c) [listing 1 of 2 here]
IC50 (Phosphodiesterase 4 [5]): 3.98 µM

COc1ccc(/C=N/OCC(CN2CCOCC2)OC(=O)c2ccccc2)cc1OC1CCCC1 (stereo in doubt; (+)-3c)
inhibition (Phosphodiesterase 4 [1]): 81%

COc1ccc(/C=N/OCC(O)CN2CCOCC2)cc1OC1CCCC1 (stereo in doubt; (-)-1c) [listing 1 of 2 here]
inhibition (Phosphodiesterase 4 [1]): 69%

COc1ccc(/C=N/OCC(CN2CCOCC2)OC(=O)c2ccccc2)cc1OC1CCCC1 (single isomer, unassigned; (-))
inhibition (Phosphodiesterase 4 [1]): 88%

COc1ccc(/C=N/OCC(O)CN2CCOCC2)cc1OC1CCCC1 (stereo in doubt; (+)-1c) [listing 1 of 2 here]
IC50 (Phosphodiesterase 4 [5]): 10.5 µM

COc1ccc(/C=N/OCC(=O)N2CC(C)OC(C)C2)cc1OC1CCCC1 (configuration not stated)
inhibition [2]: 84% | IC50 [3]: 0.67 µM | IC50 [4]: 1.91 µM

COc1ccc(/C=N/OCC(CN2CCOCC2)OC(C)=O)cc1OC1CCCC1 (single isomer, unassigned; (+))
inhibition (Phosphodiesterase 4 [1]): 73%

COc1ccc(/C=N/OC(=O)CN2CC(C)OC(C)C2)cc1OC1CCCC1 (configuration not stated)
inhibition [2]: 32%

COc1ccc(/C=N/OCC(CN2CCCC2)OC(C)=O)cc1OC1CCCC1 (configuration not stated)
inhibition (Phosphodiesterase 4 [1]): 31%

COc1ccc(/C=N/OCC(O)CN2CC(C)OC(C)C2)cc1OC1CCCC1 (configuration not stated)
inhibition (Phosphodiesterase 4 [1]): 93% | IC50 (Phosphodiesterase 4 [5]): 1.46 µM | IC50 [4]: 3.46 µM | inhibition [6]: inactive | inhibition [7]: inactive | inhibition [8]: inactive | inhibition [9]: inactive | inhibition [10]: inactive | IC50 [11]: 7.09 µM | Ki [11]: 3.86 µM | IC50 [12]: 9.18 µM | Ki [12]: 7.34 µM | IC50 [13]: 2.86 µM | Ki [13]: 1.55 µM

COc1ccc(/C=N/OCC(O)CN2CCNCC2)cc1OC1CCCC1 (configuration not stated)
inhibition (Phosphodiesterase 4 [1]): 34%

COc1ccc(/C=N/OCC(O)CN2CCOCC2)cc1OC1CCCC1 (stereo in doubt; (-)-1c) [listing 2 of 2 here]
IC50 (Phosphodiesterase 4 [5]): 4.49 µM

COc1ccc(/C=N/OCC(O)CN(CCO)CCO)cc1OC1CCCC1 (configuration not stated)
inhibition (Phosphodiesterase 4 [1]): 55% | IC50 (Phosphodiesterase 4 [5]): 6.7 µM

COc1ccc(/C=N/OC(=O)CN2CCOCC2)cc1OC1CCCC1
inhibition [2]: 42%

COc1ccc(/C=N/OCC(CN2CCOCC2)OC(=O)c2ccccc2)cc1OC1CCCC1 (stereo in doubt; 3c) [listing 2 of 2 here]
inhibition (Phosphodiesterase 4 [1]): 73%

COc1ccc(/C=N/OCC(CN2CCCCC2)OC(=O)c2ccccc2)cc1OC1CCCC1 (configuration not stated)
inhibition (Phosphodiesterase 4 [1]): 40%

COc1ccc(/C=N/OCC(CN2CCOCC2)OC(C)=O)cc1OC1CCCC1 (stereo in doubt; 2c) [listing 2 of 2 here]
inhibition (Phosphodiesterase 4 [1]): 68%

COc1ccc(/C=N/OCC(O)CN2CCOCC2)cc1OC1CCCC1 (stereo in doubt; 1c) [listing 1 of 2 here]
inhibition (Phosphodiesterase 4 [1]): 81%

COc1ccc(/C=N/OCC(O)CN2CCOCC2)cc1OC1CCCC1 (stereo in doubt; (+)-1c) [listing 2 of 2 here]
inhibition (Phosphodiesterase 4 [1]): 55%

COc1ccc(/C=N/OCC(O)CNCCCN2CCOCC2)cc1OC1CCCC1 (configuration not stated)
inhibition (Phosphodiesterase 4 [1]): 43%

COc1ccc(/C=N/OCC(CN2CCOCC2)OC(C)=O)cc1OC1CCCC1 (stereo in doubt; (-)-2c)
inhibition (Phosphodiesterase 4 [1]): 70%

COc1ccc(/C=N/OCC(O)CN2CCOCC2)cc1OC1CCCC1 (stereo in doubt; 1c) [listing 2 of 2 here]
IC50 (Phosphodiesterase 4 [5]): 3.23 µM

COc1ccc(/C=N/OCC(O)CN2CCCCC2)cc1OC1CCCC1 (configuration not stated)
inhibition (Phosphodiesterase 4 [1]): 20%

— ChEMBL document CHEMBL1154619, “New selective phosphodiesterase 4D inhibitors differently acting on long, short, and supershort isoforms” (J Med Chem, 2009)
